Measurements: PMC9366314 (Acta Pharmaceutica Sinica. B, 2022)

Legend:
MP41 cells [1] = test: Transwell invasion assay, MP41; format: cell-based; settings: 3, 10, and 20 μmol/L
How it was run: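 MP41 cells (1 × 10^4/well) were placed in Transwell upper chambers, with RPMI-1640 plus 20% FBS in the lower chamber, and left overnight. Cells were then exposed to test compound for 48 h. Non-migrated cells in the upper chamber were removed. Cells in the lower chamber were stained with crystal violet for 0.5 h and counted by microscope at ×100. Data are mean ± SEM, n = 3.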

[2] = Pharmacokinetic studies in ICR mice; format: in vivo; settings: male, mouse, plasma
How it was run: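 Male ICR mice received test compound at 5 mg/kg iv or 15 mg/kg po. Samples were centrifuged at 6800×g, 2–8 °C for 6 min, stored at −80 °C and quantified by LC–MS/MS.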

92.1 cells = test: Transwell migration assay, 92.1; format: cell-based; settings: 3, 10, and 20 μmol/L; 48 h
MP41 cells [3] = test: Cell cycle analysis by flow cytometry, MP41; format: cell-based; settings: 48 h
How it was run: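 MP41 cells were seeded at 3 × 10^5 cells/well, left overnight, then exposed to test compound for 48 h. Cells were washed and fixed in 70% ethanol at 4 °C for 12 h. Staining with RNase (100 μg/mL) and PI (50 μg/mL) ran at 37 °C for 0.5 h. Phase distribution was read by flow cytometry. Data are mean ± SEM, n = 3.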

MP41 cells [4] = test: Transwell migration assay, MP41; format: cell-based; settings: 3, 10, and 20 μmol/L; 48 h
How it was run: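 MP41 cells were seeded at 1 × 10^4 cells/well in Transwell upper chambers, with RPMI-1640 plus 20% FBS in the lower chamber, and left overnight. Test compound was added for 48 h. Cells left in the upper chamber were removed, and cells on the lower side were stained with crystal violet for 0.5 h and counted by microscope at ×40.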

AUC ([2]; iv, 5 mg/kg): 1620 ± 70 ng·h/mL
Cmax ([2]; iv, 5 mg/kg): 2470 ± 192 ng/mL
MRT ([2]; iv, 5 mg/kg): 1.1 ± 0.1 h
Tmax ([2]; iv, 5 mg/kg): 0.08 h
Vd ([2]; iv, 5 mg/kg): 3.9 ± 0.4 L/kg
clearance ([2]; iv, 5 mg/kg): 50.2 ± 2.1 mL/min/kg
half-life ([2]; iv, 5 mg/kg): 1.8 ± 0.2 h
AUC ([2]; po, 15 mg/kg): 2900 ± 358 ng·h/mL
Cmax ([2]; po, 15 mg/kg): 1040 ± 267 ng/mL
MRT ([2]; po, 15 mg/kg): 3.1 ± 0.7 h
Tmax ([2]; po, 15 mg/kg): 0.5 ± 0.4 h
bioavailability ([2]; po, 15 mg/kg): 59.5%
half-life ([2]; po, 15 mg/kg): 2.4 ± 0.7 h
SMILES: CN1CCC[C@H]1CN1CCn2cc(-c3ccccc3)nc2[C@@H]1CC1CCCCC1 [GQ262]
MP41 cell invasion (MP41 cells [1]): poor invasion
92.1 cell migration (92.1 cells): remarkably and dose-dependently inhibited
Cellular proportion in G0/G1 phase (MP41 cells [3]; 3 μmol/L): 78.0%
Cellular proportion in G0/G1 phase (MP41 cells [3]; 10 μmol/L): 79.4%
MP41 cell migration (MP41 cells [4]): remarkably and dose-dependently inhibited
